B1: Osa-1-4 twister ribozyme (parent)
chain: CCGCCUAACACUGCCAAUGCCGGUCCCAAGCCCGGAUAAAAGUGGAGGGGGCGG

This passage reports self-cleavage results from the RNAGym collection of RNA variant scans (doi:10.1002/anie.201605470).

The variants in this series derive from B1. The experiment in a line: self-cleavage, relative activity (ratio to wild type); higher = more cleavage; co-transcriptional. The method in brief: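 A DNA template was synthesised for a 54-nucleotide twister ribozyme from Oryza sativa, with 97 % wild-type base and 1 % of each other base at each of the 48 positions downstream of the cleavage site. The ribozyme cleaved itself co-transcriptionally during 2 h of in vitro transcription at 37 °C. Reverse transcription with a template-switching oligonucleotide, PCR amplification and deep sequencing followed, and cleavage status came from reads with or without upstream sequence. Relative activity is the fraction cleaved normalised to wild type.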
Take A17U C15A: the self-cleavage is 0.62.
The value for A17U C15U was 0.64; that for A17U C15G was 0.54; that for A17U G30A was 0.05.
As for A17U G30C, the figure is 0.06.
As for A17U G30U, the figure is 0.04; as for A17G G35C, 0.66; as for A17G G35A, 0.79.
Turning to A17G G35U, the self-cleavage amounted to 0.77.
As for A17G G54U, the figure is 0.91; as for A17G G54C, 0.92.
For the variant A17G G54A, the self-cleavage is 0.9.
With A17G A40C, the self-cleavage came to 0.09.
In the case of A17G A40U, the self-cleavage was 0.83.
In the case of A17G A40G, the self-cleavage came out at 0.89.
As for A17C G19C, the figure is 0.04; as for A17C G19A, 0.06; as for A17C G19U, 0.04.
The value for A17G G45U was 0.17.
For A17G G45A, the self-cleavage amounted to 0.43.
As for A17G G45C, the figure is 0.07; as for A17G C11U, 0.68.
As for A17G C11A, the figure is 0.5; as for A17G C11G, 0.3.
The value for A17G G53C was 0.12.
A17G G53A: the self-cleavage stood at 0.85.
With A17G G53U, the self-cleavage worked out at 0.54.
The value for A17C G44U was 0.7.
With A17C G44A, the self-cleavage stood at 0.81.
As for A17C G44C, the self-cleavage worked out at 0.72.
On to A17U G45U, for which the self-cleavage is 0.18.
As for A17U G45A, the figure is 0.54; as for A17U G45C, 0.06; as for A17U C27U, 0.25.
As for A17U C27A, the figure is 0.29; as for A17U C27G, 0.13.
Consider A17C G35U, for which the self-cleavage was determined as 0.6.
For the variant A17C G35A, the self-cleavage was 0.6.
The value for A17C G35C was 0.45; that for A17C G34U was 0.26; that for A17C G34A was 0.34.
As for A17C G34C, the figure is 0.14; as for A17C G22A, 0.21.
As for A17C G22C, the self-cleavage was 0.05.
As for A17C G22U, the figure is 0.06; as for A17U A29G, 0.35.
Turning to A17U A29C, the self-cleavage came to 0.05.
As for A17U A29U, the figure is 0.19; as for A17U G22C, 0.11.
The value for A17U G22U was 0.63.
As for A17U G22A, the figure is 1.04; as for A17U G42A, 0.17; as for A17U G42C, 0.29.
Regarding A17U G42U, the self-cleavage came to 0.56.
Regarding A17U G48U, the self-cleavage is 0.08.
A17U G48C: the self-cleavage turned out to be 0.13.
The value for A17U G48A was 0.16; that for A17U G44C was 0.98; that for A17U G44U was 0.94.
For the variant A17U G44A, the self-cleavage was 1.
In the case of A17G G49C, the self-cleavage was determined as 0.08.
The value for A17G G49U was 0.25.
As for A17G G49A, the self-cleavage was found to be 0.26.
For A17C G54C, the self-cleavage worked out at 0.87.
As for A17C G54U, the figure is 0.91; as for A17C G54A, 0.9; as for A17C G50U, 0.86.
As to A17C G50A, the self-cleavage amounted to 0.51.
In the case of A17C G50C, the self-cleavage was found to be 0.9.
As for A17U A41G, the figure is 0.9; as for A17U A41C, 0.98.
As for A17U A41U, the figure is 0.96.
The value for A17U C31A was 0.05; that for A17U C31G was 0.12; that for A17U C31U was 0.94.
On to A17G U37A, for which the self-cleavage turned out to be 0.63.
As for A17G U37C, the figure is 1.02.
As for A17G U37G, the figure is 1.01; as for A17C U12C, 0.08; as for A17C U12G, 0.18.
As for A17C U12A, the self-cleavage is 0.15.
The value for A17U G23A was 0.56.
As for A17U G23U, the figure is 0.13; as for A17U G23C, 0.06; as for A17G C32A, 0.07.
For A17G C32U, the self-cleavage was determined as 0.19.
As to A17G C32G, the self-cleavage came out at 0.15.
For the variant A17C G48U, the self-cleavage turned out to be 0.03.
The value for A17C G48A was 0.05; that for A17C G48C was 0.03.
The value for A17C G47C was 0.05.
As for A17C G47U, the figure is 0.09; as for A17C G47A, 0.07; as for A17U A28G, 0.37.
Regarding A17U A28C, the self-cleavage amounted to 0.94.
As for A17U A28U, the figure is 0.97.
The value for A17G C27U was 0.29.
As for A17G C27A, the figure is 0.35; as for A17G C27G, 0.13; as for A17G U18G, 0.85.
Consider A17G U18A, for which the self-cleavage was 0.94.
As for A17G U18C, the figure is 0.52; as for A17C U24G, 0.02.
The value for A17C U24A was 0.03; that for A17C U24C was 0.05.
Turning to A17G A7C, the self-cleavage was determined as 0.08.
The value for A17G A7G was 0.49.
As for A17G A7U, the figure is 0.1; as for A17U A40U, 0.63.
Regarding A17U A40C, the self-cleavage came out at 0.09.
As for A17U A40G, the figure is 0.93; as for A17G U24A, 0.43; as for A17G U24G, 0.03.
A17G U24C: the self-cleavage is 0.36.
The value for A17G U43C was 0.72.
Take A17G U43G: the self-cleavage stood at 0.51.
As for A17G U43A, the figure is 0.81.
The value for A17G G22C was 0.15; that for A17G G22A was 0.97; that for A17G G22U was 0.79.
The value for A17U C32G was 0.17.
For the variant A17U C32U, the self-cleavage was 0.25.
The value for A17U C32A was 0.13.
With A17G G30C, the self-cleavage was found to be 0.06.
As for A17G G30A, the figure is 0.05.
As for A17G G30U, the figure is 0.05.
On to A17G A41C, for which the self-cleavage was 0.9.
As for A17G A41G, the figure is 0.94.
On to A17G A41U, for which the self-cleavage was 0.94.
For the variant A17C G51C, the self-cleavage was 0.13.
In the case of A17C G51U, the self-cleavage was found to be 0.22.
The value for A17C G51A was 0.32; that for A17G C25A was 0.21.
As for A17G C25G, the figure is 0.13.
For A17G C25U, the self-cleavage was determined as 0.87.
As to A17U G51C, the self-cleavage came out at 0.19.
As to A17U G51A, the self-cleavage was found to be 0.67.
As for A17U G51U, the figure is 0.38; as for A17U C26U, 1; as for A17U C26A, 0.06.
Turning to A17U C26G, the self-cleavage was determined as 0.09.
A17U A39G: the self-cleavage worked out at 1.03.
The value for A17U A39C was 0.98; that for A17U A39U was 1.03; that for A17C C31G was 0.05.
The value for A17C C31U was 0.16; that for A17G G47A was 0.46; that for A17G G47C was 0.17.
As for A17G G47U, the figure is 0.43; as for A17G U12G, 0.39; as for A17G U12C, 0.56.
With A17G U12A, the self-cleavage turned out to be 0.86.
For A17C U18C, the self-cleavage came out at 0.57.
The value for A17C U18G was 0.79; that for A17C U18A was 0.78.
As for A17U G34A, the figure is 0.82; as for A17U G34C, 0.5; as for A17U G34U, 0.78.
Regarding A17U C9G, the self-cleavage was 0.8.
Consider A17U C9U, for which the self-cleavage was 0.81.
The value for A17U C9A was 0.41.
The value for A17U A46G was 0.09; that for A17U A46C was 0.04; that for A17U A46U was 0.1.
The value for A17G G13U was 0.04; that for A17G G13C was 0.03; that for A17G G13A was 0.23.
